# Test results from ChEMBL document CHEMBL4513216, “Probing the Open Global Health Chemical Diversity Library for Multistage-Active Starting Points for Next-Generation Antimalarials” (ACS Infect Dis, 2020).
# Assay: Toxicity liver stage against HepG2, at 10uM
# Type: cell-based
# Set-up: test concentration 10 uM, cell line HepG2-A16-CD81EGFP
# Conditions: human, HepG2-A16-CD81EGFP cells; read-out: INHIBITION
# In short: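 Uninfected HepG2-A16-CD81EGFP cells, 3 × 10^3 per well, 1536-well, plated on prespotted compound at 10 μM final, parasite-free screening media added to match infected plates; puromycin 10 μM positive, DMSO 0.5% negative; run in parallel with 48 h PbLuc assay at 37 °C, 5% CO2; viability by CellTiter-Glo luminescence, normalized to controls.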
row,Structure (SMILES),cytotoxicity at 10 µM
1,O=S(=O)(NC[C@H]1C[C@@H]2CCN1C[C@@H]2CN1CCCC1)c1ccc(Cl)cc1,-4.38%
2,COC(=O)[C@@H]1Cc2ncn(C)c2CN1S(=O)(=O)c1ccc(OC)cc1,-4.13%
3,O=C(NCCCO)c1cc(-c2ccc3c(c2)CCO3)n[nH]1,-4.24%
4,CC(C)C1SCC(=O)Nc2c1cnn2C(C)C (stereo unspecified),4%
5,Cc1ccccc1-n1ncc2c(=O)n(CCN3CCCCC3)cnc21,-8.47%
6,O=C1CCC2(CCN(S(=O)(=O)c3ccccc3)CC2)N1CC1CC1,3.41%
7,Cc1ccc(C(=O)N2CCC3(CC2)CC(NC(=O)C(C)C)CO3)cc1 (stereo unspecified),-1.89%
8,O=C(N[C@]12CC1CN(C(=O)c1ccco1)C2)c1cccc(F)c1 (stereo partly specified),-15.3%
9,COCCN1C(=O)CCC12CCN(C(=O)CNC(C)=O)CC2,3.47%
10,Cc1ccccc1N1CC2(CCN(c3nncs3)C2)CC1=O (stereo unspecified),-7.74%
11,CCOC(=O)CN1C[C@@H]2OCCN(c3ncc(F)cn3)[C@@H]2C1,20.2%
12,CCC1=N[C@@]2(CC[C@@H]3CN(S(=O)(=O)CC(C)C)C[C@@H]32)C(=O)N1CC,0.167%
13,Cc1nc(CN2CCO[C@H]3CN(C(=O)c4cccn4C)C[C@H]32)cs1,-136%
14,COc1ccc(C2OC(COc3ccccc3Br)=NN2C(C)=O)cc1 (stereo unspecified),3.56%
15,O=C(NCc1ccco1)[C@H]1C[C@H]2OCC[C@H]2N(S(=O)(=O)C2CC2)C1,-1.48%
16,COCCC(=O)N1CCN(C)c2ncccc2C1,-8.28%
17,Cn1cc(-c2cnc(N3CCCC3)nc2)cc1C(=O)O,-16.3%
18,Cc1cccc(CNC(=O)CC2CCN(C(=O)C(C)C)CC2)n1,7.45%
19,COCC(=O)N1CCC(c2cc(-c3ccc(OC)cc3)n[nH]2)C1 (stereo unspecified),-10.3%
20,CNc1cccc(C2CN(C(=O)CNS(C)(=O)=O)CCO2)n1 (stereo unspecified),-2.24%
21,Cc1ncncc1C(=O)N1CCOC(C)(C(=O)NC2CCCC2)C1 (stereo unspecified),-36.4%
22,CS(=O)(=O)N1CCCC1c1cccc(Cc2ccccc2F)n1 (stereo unspecified),-13.2%
23,CSCC(CCO)Nc1nc(C(F)F)nc2ccccc12 (stereo unspecified),-5.52%

row,Structure (SMILES),cytotoxicity at 10 µM
1,Cc1nc(C(C)C)sc1C(=O)N1CCC(C(N)=O)CC1,1.68%
2,O=C(O)c1cnc(OCC2CC2)c(Cl)c1,-5.38%
3,Cc1cc(C(=O)Nc2ccc(OCCN3CCN(C)CC3)cc2)[nH]n1,-2.51%
4,O=C(NCCNc1ncccn1)c1ccc(OCc2ccccc2)nc1,17%
5,CC(C1CC1)N(C)Cc1nnc(-c2ccc(Br)s2)o1 (stereo unspecified),-11.2%
6,Cc1ccc(CN2CCC(CNC(=O)Cn3cncn3)CC2)cc1,1.22%
7,CCN1CC(COC(=O)c2ccccc2Cl)CC1=O (stereo unspecified),-1.54%
8,CC(C)COCCNC(=O)NC1CCCN(c2cnn(C)c2)C1 (stereo unspecified),9.39%
9,O=C(NCc1nncn1C1CC1)C1(c2ccccc2)CCOCC1,3.31%
10,COc1ccc(CNC(=O)N2CCCN(CC3CCCCC3)CC2)cn1,-3.36%
11,CN(Cc1cc(Br)cn1C)C(=O)c1cc(Cl)ccn1,-11%
12,O=C(Nc1ccccc1F)N(CCO)CCOCC(F)(F)F,1.1%
13,Cc1noc(C)c1CC(=O)NCCN1CCN(S(C)(=O)=O)CC1,-5.87%
14,CC(C(=O)N1CCN(c2ccc(F)cc2)CC1)n1ccnc1 (stereo unspecified),1.05%
15,COC(=O)CCNC(=O)c1ccc(NC(=O)N(C)CC(C)C)cc1,9.13%
16,Cc1ccc(O)c(C(=O)N2CCC(CNC(=O)OC(C)(C)C)C2)c1 (stereo unspecified),16.4%
17,CC(C)=CCNC1CCCN(c2ccc(C)nn2)C1 (stereo unspecified),5.23%
18,COCCNC(=O)Nc1ccc(CN2CCOC2=O)cc1,-4.62%
19,CCc1nc(CNC(=O)Nc2nc(COC)cs2)cs1,-0.67%
20,CCn1ncc2c1CCCC2NCc1csc(COC)n1 (stereo unspecified),1.17%
21,NS(=O)(=O)CCN1CCOC(c2ccc(Cl)cc2)C1 (stereo unspecified),-0.317%
22,CNC(=O)c1ccc(OC)c(NCc2noc(-c3ccsc3)n2)c1,0.736%
23,COCCN1CCN(CC(=O)N(C)Cc2ccccc2)CC1C (stereo unspecified),-144%

row,Structure (SMILES),cytotoxicity at 10 µM
1,O=C(Nc1cc(-c2ccccc2)on1)N1CC[C@H](O)C1,4.98%
2,Nc1nccnc1C(=O)N(Cc1ccco1)CC1CCCO1 (stereo unspecified),8.13%
3,Cn1cc(CNC(=O)C2COCC(=O)N2Cc2ccccc2)cn1 (stereo unspecified),-4.88%
4,Cc1occc1C(=O)N1CCC(C(O)c2ccc(Cl)cc2)CC1 (stereo unspecified),-0.342%
5,CNC(=O)c1csc(-c2ccoc2)n1,-5.64%
6,Cc1cccc(NC(=O)NC2CCN(C3CCOC3)CC2)c1 (stereo unspecified),4.24%
7,Cc1cccc(C)c1OCCCN1CCC(n2cncn2)CC1,-24.3%
8,CNC(=O)NC(=O)CCSCc1cc(Cl)cc2cccnc12,-8.06%
9,Cc1ccccc1CS(=O)(=O)CC(=O)N(C)Cc1ccccc1F,-0.969%
10,N#Cc1ccc(N2CCN(c3nccs3)CC2)nc1,31%
11,CCC[C@@H](NC(N)=O)C(=O)N1Cc2ccccc2-c2ccccc2C1,5.17%
12,O=S(=O)(Cc1ccccc1Cl)NC(CO)c1ccco1 (stereo unspecified),-6.86%
13,CN(CC(F)F)C(=O)c1cn(-c2ccc(Br)cc2)cn1,1.73%
14,CCc1ncc(C(=O)NCCNC(=O)Cc2ccc(F)cc2)s1,-2.57%
15,Cc1cccc(NC(=O)c2sccc2C)n1,-1.45%
16,Cc1noc(C)c1CN1CCn2cc(CN3CCOCC3)nc2C1,4.71%
17,CCn1c(Cn2cccn2)nnc1C1CCN(Cc2ccc(C)o2)CC1,-1.14%
18,Cc1cc(C)cc(CN2CCN(C(=O)C3CCC3)[C@@H]3CS(=O)(=O)C[C@@H]32)c1,-1.38%
19,Cc1ccsc1-c1nnc(SCC(=O)O)n1C(C)c1ccccc1 (stereo unspecified),-4.65%
20,O=C1CCC2(CCN(Cc3nccs3)CC2)CN1CCCO,-7.56%
21,Cc1cc(C)c2c(N(C)CC3COCCO3)ncnc2n1 (stereo unspecified),-133%
22,CCSc1ncc(CN2CCN(c3nc(C)cnc3C)CC2)cn1,5.84%
23,Cc1ccsc1CN(CCN(C)C)C(=O)c1ccc(C#N)nc1,-120%

row,Structure (SMILES),cytotoxicity at 10 µM
1,Cc1ncsc1CCN(C)C(=O)CCc1nc2cccnc2n1C,-149%
2,O=C(Nc1ccccc1OCCc1ccccn1)N1CC[C@@H](O)C1,4.4%
3,CNC(=O)[C@@H]1C[C@@H](N)CN1Cc1cc2cc(C)cc(C)c2[nH]c1=O,-5.23%
4,Cc1nc(N)nc(C)c1CC(=O)N1CCCN(CC2CC2)C(C(C)C)C1 (stereo unspecified),-142%
5,COc1nccc(N2CC[C@@H](N3CCC(O)CC3)[C@H](O)C2)c1C#N,-152%
6,O=C1CCC2(CCN(CC[C@@H](O)c3ccccc3)CC2)CN1CC1CC1,4.51%
7,CCOc1cccc(CN2CCCC(Nc3ccc(F)cc3)C2)c1O (stereo unspecified),-8.93%
8,c1ncn(Cc2nnc(C3CCN(C4CCOCC4)CC3)n2C2CC2)n1,-3.51%
9,CSCC[C@H](NC(C)=O)c1nc(CCc2ccccc2)n[nH]1,5.08%
10,Nc1cc(-c2cccc3ccnn23)ccn1,0.858%
11,CCCOCCCNc1nccc(-c2cn(C)nc2C)n1,-10.5%
12,Cn1nccc1CNC(=O)CCn1nc(C(F)(F)F)cc1C1CC1,-8.74%
13,COc1ccc(CN2CCC3(CC(Nc4ccncn4)C3)C2)c(OC)c1 (stereo unspecified),2.43%
14,O=C(CCOc1cccc(F)c1)N1CCCC1Cn1cccn1 (stereo unspecified),-5.7%
15,Cc1ccc(NC(=O)C2CSCN2C(=O)c2cnsn2)c(C)c1 (stereo unspecified),-0.955%
16,Cn1cc(CC2CCN(C(=O)NCc3cccc(C(N)=O)c3)C2)cn1 (stereo unspecified),-4.25%
17,Cc1noc2ncc(C(=O)NCC3CCS(=O)(=O)C3)cc12 (stereo unspecified),-18.9%
18,Cc1noc(C)c1C(=O)N1CCCC1c1c(C)nn(C)c1C (stereo unspecified),-5.68%
19,Clc1cccc(Cl)c1-c1nnc(CNCCn2cccn2)o1,-6.46%
20,CC(C)NC(=O)c1cc(Br)c2c(c1)OCCO2,-13.3%
21,COc1c(C2CCCN2C(=O)c2ccc(C#N)c(C)n2)c(C)nn1C (stereo unspecified),-8.45%
22,CC(C)CCCNC(=O)Nc1ccc(C(N)=O)c(Cl)c1,4.69%
23,CC(NC(=O)NCc1ccccc1Cl)c1ccccn1 (stereo unspecified),-11.1%

row,Structure (SMILES),cytotoxicity at 10 µM
1,O=C(CCCOc1cccc(F)c1)N1CCCC(n2cncn2)C1 (stereo unspecified),-13.2%
2,CCN(Cc1ccccc1)Cc1nc2c(cnn2C)c(=O)[nH]1,2.86%
3,O=C(NCCCn1cccn1)NCC(c1ccco1)N1CCCC1 (stereo unspecified),-13.3%
4,CCn1c(C)nnc1CN(C)C1CCN(CCS(=O)(=O)CC)C1 (stereo unspecified),-1.17%
5,CC(=O)NC1CCCN(C(=O)NCc2cccnc2)C1 (stereo unspecified),-10.5%
6,CCn1cc(CN2CCCN(C(=O)c3ccc(C)nc3)CC2)cn1,-10.4%
7,O=C(c1ccc2[nH]nnc2c1)N1CCCC(n2cccn2)C1 (stereo unspecified),-1.56%
8,Cc1noc(C2CCCN(C(=O)c3cc(Cl)ccc3F)C2)n1 (stereo unspecified),2.66%
9,O=C(NCC1CC1)c1nc2c(o1)CN(CC1CC1)C2,-147%
10,CCOCC1c2c(cnn2C)CCN1C(=O)c1ccncn1 (stereo unspecified),-141%
11,CN(C)C(=O)COCC1CN(Cc2cccs2)Cc2ncn(C)c21 (stereo unspecified),13.1%
12,OC(CN1CCN(Cc2ccc(F)c(F)c2)CC1)C1CC1 (stereo unspecified),-22.2%
13,O=S(=O)(C1CC1)N1CCC[C@]2(C[C@@H](Oc3ccccn3)CO2)C1,-144%
14,O=C(Nc1ccccc1)C1CN(Cc2ccco2)CC12CCOCC2 (stereo unspecified),-3.2%
15,CCN(CC)c1ncnc2c1CCN(C(=O)Cc1ccccn1)CC2,3.13%
16,Cc1cccc(CN2CCO[C@H]3[C@H](Oc4ccccn4)CC[C@@H]32)n1,-4.65%
17,c1cncc(CN2CC[C@@H]3O[C@H](COCCN4CCCC4)CC[C@@H]32)c1,-156%
18,COCCN1C(=O)[C@@H]2CC[C@H]1CN(c1nccc(C3CCCC3)n1)C2,7.67%
19,O=C(c1ccccc1)N1C[C@H]2CC[C@@H](C1)N(S(=O)(=O)c1cccnc1)C2,-9.33%
